Data published in ChEMBL document CHEMBL1154975, “Selective inducible microsomal prostaglandin E(2) synthase-1 (mPGES-1) inhibitors derived from an oxicam template” (Bioorg Med Chem Lett, 2010).

How the values were obtained:
[1] = target: T1, Prostaglandin E synthase (Homo sapiens, UniProt O14684); test: Inhibition of human mPGES1 assessed as PGE2 level after 41 sec by ELISA
T1 sequence (O14684 whole entry): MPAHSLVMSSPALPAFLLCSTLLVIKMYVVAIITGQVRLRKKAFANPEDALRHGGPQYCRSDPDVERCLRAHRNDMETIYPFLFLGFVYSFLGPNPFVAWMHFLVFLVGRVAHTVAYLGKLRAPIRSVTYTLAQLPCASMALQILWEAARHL
Outline: (§1)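 Enzyme in 100 mM potassium phosphate pH 6.2 with 2.5 mM glutathione, compound added in DMSO. Reaction started with PGH2 (final 2 µM), stopped with 2.5 mM FeCl2, diluted 120-fold into ELISA buffer. PGE2 by ELISA against a standard curve. % control set between reference-inhibited and enzyme-only controls; IC50 by 4-parameter log fit of duplicate data.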

[2] = target: T1, Prostaglandin E synthase; test: Inhibition of human mPGES1 in IL1-beta treated human FF cells assessed as blockade of PGH2 to PGE2 conversion after 50 mins by ELISA; type: cell-based
Outline: (§2)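 Human fetal fibroblasts in DMEM/15% FBS at 37 °C, 5% CO2; after 20–24 h, stimulated 20–24 h with 1 ng/mL IL-1β, washed, compound 50 min in serum-free DMEM, then 10 µM arachidonic acid 10 min. PGE2 by ELISA. For PGF2α, SnCl2 added after compound for 10 min before arachidonic acid. IC50 from duplicate data.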

[3] = target: T2, Prostaglandin G/H synthase 2 (Homo sapiens, UniProt P35354); test: Inhibition of human COX2 in IL1-beta treated human FF cells assessed as blockade of SnCl2-mediated PGH2 to PGF2alpha conversion after 50 mins by ELISA; type: cell-based; outline: as §2
T2 sequence (P35354 whole entry): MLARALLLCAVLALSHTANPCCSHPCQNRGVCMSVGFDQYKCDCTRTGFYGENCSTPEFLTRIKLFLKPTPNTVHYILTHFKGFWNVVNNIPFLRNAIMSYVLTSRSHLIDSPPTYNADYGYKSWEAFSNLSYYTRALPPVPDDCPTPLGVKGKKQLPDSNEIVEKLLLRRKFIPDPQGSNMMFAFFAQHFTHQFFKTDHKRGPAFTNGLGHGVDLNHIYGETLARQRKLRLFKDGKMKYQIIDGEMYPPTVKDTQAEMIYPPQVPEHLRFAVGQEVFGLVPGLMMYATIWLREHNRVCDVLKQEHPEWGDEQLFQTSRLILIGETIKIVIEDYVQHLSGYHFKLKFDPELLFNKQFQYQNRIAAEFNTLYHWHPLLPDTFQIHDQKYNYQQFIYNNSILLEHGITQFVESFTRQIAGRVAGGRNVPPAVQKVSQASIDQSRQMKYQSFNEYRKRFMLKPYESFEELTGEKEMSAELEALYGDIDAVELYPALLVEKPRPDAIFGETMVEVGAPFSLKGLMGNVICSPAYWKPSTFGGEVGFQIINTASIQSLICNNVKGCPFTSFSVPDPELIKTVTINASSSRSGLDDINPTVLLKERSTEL

[4] = target: T3, Prostaglandin G/H synthase 1 (Homo sapiens, UniProt P23219); test: Inhibition of COX1
[5] = target: T4, Prostaglandin G/H synthase 2 (Homo sapiens) (UniProt P35354); test: Inhibition of COX2
T4 sequence (whole entry): T2 sequence (P35354 whole entry)

[6] = target: T3, Prostaglandin G/H synthase 1; test: Inhibition of human recombinant COX1
[7] = target: T2, Prostaglandin G/H synthase 2; test: Inhibition of human recombinant COX2
[8] = Inhibition of rat mPGES1
[9] = target: T1, Prostaglandin E synthase; test: Inhibition of mPGES1; outline: as §1
[10] = Aqueous solubility assessed as nitrogen content after 24 hrs; type: physicochemical
Outline: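 Test compound from 30 mM DMSO stock diluted into 50 mM sodium phosphate buffer at the indicated pH (final 2% DMSO). Shaken 24 h at room temperature (23–25 °C), vacuum filtered. Filtrate nitrogen measured by chemiluminescent nitrogen detection; concentration derived from nitrogen count in molecular formula, reported in µg/mL and µM.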

[11] = target: T1, Prostaglandin E synthase; test: Inhibition of human mPGES1 in IL-1-beta-stimulated human RASF cells assessed as blockade of PGH2 to PGE2 conversion after 50 mins by ELISA; type: cell-based
Outline: (§3)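 RA synovial fibroblasts cultured 3 days in DMEM/10% FBS, then 24 h with 1 ng/mL IL-1β in DMEM/1% FBS. Washed; compound (1% Me2SO final) 50 min, then 10 µM arachidonic acid 10 min at 37 °C. For PGF2α, 2 mg/mL SnCl2 added 40 min after compound. Prostanoids in conditioned media by ELISA.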

[12] = target: T5, Prostacyclin synthase (Homo sapiens, UniProt Q16647); test: Inhibition of human prostacyclin synthase in IL-1-beta-stimulated human RASF cells assessed as PGF1alpha levels after 50 mins by ELISA; type: cell-based; outline: as §3
T5 sequence (Q16647 whole entry): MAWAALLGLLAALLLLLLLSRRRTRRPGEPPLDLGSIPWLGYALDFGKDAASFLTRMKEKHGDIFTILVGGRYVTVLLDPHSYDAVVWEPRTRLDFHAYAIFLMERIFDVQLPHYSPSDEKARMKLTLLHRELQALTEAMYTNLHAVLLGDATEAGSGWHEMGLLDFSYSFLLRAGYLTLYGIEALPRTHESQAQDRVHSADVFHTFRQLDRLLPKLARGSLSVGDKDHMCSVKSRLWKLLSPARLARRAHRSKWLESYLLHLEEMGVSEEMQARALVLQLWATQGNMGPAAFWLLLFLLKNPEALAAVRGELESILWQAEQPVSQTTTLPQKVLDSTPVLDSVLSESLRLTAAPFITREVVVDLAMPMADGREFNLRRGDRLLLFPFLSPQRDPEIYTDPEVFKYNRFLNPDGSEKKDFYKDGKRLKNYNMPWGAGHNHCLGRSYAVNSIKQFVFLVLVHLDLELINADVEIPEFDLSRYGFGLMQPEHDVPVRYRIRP

[13] = target: T2, Prostaglandin G/H synthase 2; test: Inhibition of human COX2 in IL-1-beta-stimulated human RASF cells assessed as PGF2alpha levels after 50 mins by ELISA; type: cell-based; outline: as §3
[14] = target: T6, Thromboxane-A synthase (Homo sapiens, UniProt P24557); test: Inhibition of human thromboxane A synthase in IL-1-beta-stimulated human RASF cells assessed as TXB2 levels after 50 mins by ELISA; type: cell-based
T6 sequence (P24557 whole entry): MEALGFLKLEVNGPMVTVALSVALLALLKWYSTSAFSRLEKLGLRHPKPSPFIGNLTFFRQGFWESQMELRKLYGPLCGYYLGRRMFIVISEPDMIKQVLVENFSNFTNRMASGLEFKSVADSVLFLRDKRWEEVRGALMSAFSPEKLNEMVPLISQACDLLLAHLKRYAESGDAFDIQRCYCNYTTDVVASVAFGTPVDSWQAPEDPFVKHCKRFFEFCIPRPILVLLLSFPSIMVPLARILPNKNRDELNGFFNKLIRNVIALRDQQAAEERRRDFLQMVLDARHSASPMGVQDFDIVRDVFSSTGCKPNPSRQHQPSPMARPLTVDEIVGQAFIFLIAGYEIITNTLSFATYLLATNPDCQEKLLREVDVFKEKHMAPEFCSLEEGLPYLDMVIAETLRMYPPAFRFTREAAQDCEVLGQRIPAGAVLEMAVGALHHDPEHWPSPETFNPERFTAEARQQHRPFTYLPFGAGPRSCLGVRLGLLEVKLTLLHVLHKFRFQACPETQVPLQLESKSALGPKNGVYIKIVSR

[15] = target: T1, Prostaglandin E synthase; test: Inhibition of human mPGES1 in […] assessed as PGE2 level after 24 hrs by ELISA; type: tissue-based, Blood; conditions: in the assay text read “by ELISA” for “after 24 hrs by ELISA”
Outline: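 Heparinized healthy-donor human whole blood (100 µL/well) mixed with 10⁵ 1483 head-and-neck carcinoma cells, compound 15 min at 37 °C, then 30 µM arachidonic acid 10 min. Centrifuged 930 g 10 min; plasma PGE2 by ELISA.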

T3 sequence (P23219 whole entry): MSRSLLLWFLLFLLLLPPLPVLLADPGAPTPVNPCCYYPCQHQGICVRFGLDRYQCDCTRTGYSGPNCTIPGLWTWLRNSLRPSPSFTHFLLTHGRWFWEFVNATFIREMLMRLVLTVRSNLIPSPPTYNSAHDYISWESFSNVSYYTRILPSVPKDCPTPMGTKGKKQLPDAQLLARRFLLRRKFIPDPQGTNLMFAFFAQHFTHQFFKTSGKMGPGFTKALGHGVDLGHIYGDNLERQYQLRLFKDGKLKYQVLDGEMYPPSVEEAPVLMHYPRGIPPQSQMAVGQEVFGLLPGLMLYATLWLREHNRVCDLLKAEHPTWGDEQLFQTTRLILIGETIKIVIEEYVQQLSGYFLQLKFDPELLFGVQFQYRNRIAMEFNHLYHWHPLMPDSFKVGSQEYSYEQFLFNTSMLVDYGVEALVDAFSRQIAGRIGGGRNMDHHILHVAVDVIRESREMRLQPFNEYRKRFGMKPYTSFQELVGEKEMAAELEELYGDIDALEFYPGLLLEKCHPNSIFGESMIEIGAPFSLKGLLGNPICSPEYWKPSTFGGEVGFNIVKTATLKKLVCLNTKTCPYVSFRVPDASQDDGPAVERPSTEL

Row | IC50 [1] [µM] | IC50 [2] [µM] | IC50 [3] [µM] | SMILES | also measured
1 | 0.043 | < 0.76 | > 74.8 | O=C(Nc1ccc(-c2ccc(Cl)cc2Cl)cc1)C1=C(O)c2ccccc2S(=O)(=O)N1 | –
2 | 3.13 | 6.73 | 92.6 | O=C(Nc1ccc(-c2ccccc2)cc1)C1=C(O)c2ccccc2S(=O)(=O)N1 | –
3 | 0.28 | 2.04 | – | CN1C(C(=O)Nc2ccc(-c3ccc(Cl)c(Cl)c3)cc2)=C(O)c2ccccc2S1(=O)=O | –
4 | 32.2 | – | – | COc1ccc(-c2ccc(NC(=O)C3=C(O)c4ccccc4S(=O)(=O)N3)cc2)cc1OC | –
5 | 0.11 | 0.46 | > 68 | O=C(Nc1ccc(CCc2ccc(Cl)c(Cl)c2)cc1)C1=C(O)c2ccccc2S(=O)(=O)N1 | INH [4]: > 50 µM; INH [5]: > 50 µM; IC50 [6]: 489 µM; IC50 [7]: 467 µM
6 | < 0.026 | < 0.75 | > 57.7 | Cc1ccc(-c2ccc(NC(=O)C3=C(O)c4ccccc4S(=O)(=O)N3)cc2)cc1C | –
7 | 0.69 | 1.29 | > 100 | COc1ccc2c(c1)C(O)=C(C(=O)Nc1ccc(-c3ccc(Cl)c(Cl)c3)cc1)NS2(=O)=O | –
8 | 3.05 | – | – | COc1ccc2c(c1)S(=O)(=O)NC(C(=O)Nc1ccc(-c3ccc(Cl)c(Cl)c3)cc1)=C2O | –
9 | 5.76 | 37.6 | > 100 | O=C(CNS(=O)(=O)c1ccccc1C(=O)O)Nc1ccc(-c2ccc(Cl)c(Cl)c2)cc1 | –
10 | 0.53 | 6.73 | 70 | O=C(Nc1ccc(Oc2ccc(Cl)cc2)cc1)C1=C(O)c2ccccc2S(=O)(=O)N1 | –
11 | 0.19 | 0.67 | > 100 | O=C(Nc1ccc(-c2ccc(Cl)c(Cl)c2)cc1)C1NS(=O)(=O)c2ccccc2C1O (stereo unspecified) | IC50 [6]: > 50 µM; IC50 [7]: > 50 µM
12 | 12.7 | – | – | O=C(Nc1ccc(-c2ccc(Cl)nc2)cc1)C1=C(O)c2ccccc2S(=O)(=O)N1 | –
13 | 0.16 | 0.69 | 33.7 | O=C(Nc1ccc(-c2ccc(Cl)c(Cl)c2)nc1)C1=C(O)c2ccccc2S(=O)(=O)N1 | –
14 | 1 | 6.59 | 94.7 | Cc1cccc(-c2ccc(NC(=O)C3=C(O)c4ccccc4S(=O)(=O)N3)cc2)c1C | –
15 | 3.91 | 2.16 | 95.3 | O=C(Nc1cccc(C(=O)c2ccc(Cl)cc2)c1)C1=C(O)c2ccccc2S(=O)(=O)N1 | –
16 | 0.15 | 4.24 | > 100 | O=C(Nc1ccc(Nc2ccc(Cl)cc2)cc1)C1=C(O)c2ccccc2S(=O)(=O)N1 | –

Row | IC50 [1] [µM] | IC50 [2] [µM] | IC50 [3] [µM] | SMILES | also measured
17 | < 0.07 | 2.24 | > 100 | Cc1ccc(-c2ccc(NC(=O)C3=C(O)c4ccccc4S(=O)(=O)N3)cc2)cc1 | –
18 | 0.038 | < 0.92 | 44.4 | O=C(Nc1ccc(-c2cccc(Cl)c2Cl)cc1)C1=C(O)c2ccccc2S(=O)(=O)N1 | –
19 | – | – | – | CC(C)c1ccc2c(c1)c(SC(C)(C)C)c(CC(C)(C)C(=O)O)n2Cc1ccc(Cl)cc1 | IC50 [8]: 3.2 µM
20 | – | – | – | Fc1cccc(Cl)c1-c1nc(-c2ccc(C#Cc3ccc(C(F)(F)F)cc3)nc2)c(Br)[nH]1 | IC50 [9]: 0.0008 µM
21 | 0.29 | 1.45 | 33.7 | O=C(Nc1ccc(-c2ccc(Cl)cc2)cc1)C1=C(O)c2ccccc2S(=O)(=O)N1 | –
22 | 29.6 | – | – | O=C(CNS(=O)(=O)c1ccccc1CO)Nc1ccc(-c2ccc(Cl)c(Cl)c2)cc1 | –
23 | 0.11 | 1.14 | 95.6 | O=C(Nc1ccc(C(=O)c2ccc(Cl)cc2)c(Cl)c1)C1=C(O)c2ccccc2S(=O)(=O)N1 | –
24 | 0.016 | 0.42 | > 100 | O=C(Nc1ccc(-c2ccc(Cl)c(Cl)c2)cc1)C1=C(O)c2ccccc2S(=O)(=O)N1 | IC50 [6]: 118 µM; IC50 [7]: 263 µM; solubility at 24 h [10]: < 3 µM; IC50 [11]: 0.5 µM; IC50 [12]: > 100 µM; IC50 [13]: > 100 µM; IC50 [14]: > 100 µM; IC50 [15]: 5 µM
25 | 65.6 | – | – | O=C(Nc1ccc(-c2ccc(Cl)c(Cl)c2)cn1)C1=C(O)c2ccccc2S(=O)(=O)N1 | –
26 | 11.7 | – | – | O=C(Nc1ccc(-c2ccc(Cl)cc2Cl)cn1)C1=C(O)c2ccccc2S(=O)(=O)N1 | –
27 | 1.68 | 3.4 | > 90 | O=C(Nc1ccccc1CCc1ccc(Cl)c(Cl)c1)C1=C(O)c2ccccc2S(=O)(=O)C1 | –
28 | 0.18 | – | – | O=C(Nc1ccc(-c2ccc(Cl)c(Cl)c2)cc1)C1=C(O)c2ccc(O)cc2S(=O)(=O)N1 | –
29 | 0.86 | 3.44 | 74.7 | O=C(Nc1ccc(-c2cccc(Cl)c2)cc1)C1=C(O)c2ccccc2S(=O)(=O)N1 | –
30 | 3.96 | – | – | N#Cc1ccc(-c2ccc(NC(=O)C3=C(O)c4ccccc4S(=O)(=O)N3)cc2)cc1 | –
31 | 0.098 | 1.45 | > 100 | O=C(Nc1ccc(-c2ccc(Cl)c(Cl)c2)cc1)C1=C(O)c2cc(O)ccc2S(=O)(=O)N1 | –
